The source made the active and inactive calls. No cut-off for these calls is given here.
Tests used:
[1] = system: Plasmodium falciparum; test: Antimalarial activity against Plasmodium falciparum Dd2 […] cells after 72 hrs by [3H]hypoxanthine incorporation assay; format: functional, organism-based
In short: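 Synchronized (sorbitol) blood-stage P. falciparum Dd2 cultures exposed to a range of compound concentrations for 72 h; growth read by [³H]-hypoxanthine incorporation, percent inhibition used to derive IC₅₀. At least three independent repeats, mean ± SEM.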

[2] = Cytotoxicity against human HeLa cells after 72 hrs by methylene blue staining; format: cell-based
In short: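 HeLa cells in RPMI 1640 with 10% heat-inactivated FBS and gentamicin; ~10,000 cells/well preincubated 48 h, then exposed to compound (DMSO stock 10 mg/mL diluted 1:200) for 72 h at 37 °C, 5% CO₂. Glutaraldehyde fixation, 0.05% methylene blue staining, elution with 0.33 M HCl, OD 660 nm.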

[3] = Selectivity index, ratio of CC50 for human HeLa cells to IC50 for Plasmodium falciparum Dd2 […] cells; format: functional
In short: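 Selectivity index computed as HeLa CC₅₀ (72 h methylene blue assay) divided by P. falciparum Dd2 IC₅₀ (72 h [³H]-hypoxanthine assay).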

[4] = system: Trypanosoma brucei brucei; test: Antitrypanosomal activity against Trypanosoma brucei brucei TC221 after 48 hrs by alamar blue assay; format: functional, organism-based; conditions: TC221, 48 h
In short: (§1)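 T. b. brucei TC 221 trypomastigotes grown in Baltz medium; 10⁴ parasites/mL exposed to graded compound concentrations (DMSO or 0.1 M NaOH solutions) at 37 °C, 5% CO₂. Alamar Blue absorbance at 550 nm (reference 630 nm) read at 48 h and 72 h. Parasite-only and compound-only controls; ED₅₀ by linear interpolation of three measurements.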

[5] = target: T1, Multidrug resistance protein Pgh1 (Plasmodium falciparum) (UniProt Q9NG76); test: Inhibition of Plasmodium PGH1-mediated fluorochrome accumulation into parasite digestive vacuole at […] concentration
T1 sequence (whole entry): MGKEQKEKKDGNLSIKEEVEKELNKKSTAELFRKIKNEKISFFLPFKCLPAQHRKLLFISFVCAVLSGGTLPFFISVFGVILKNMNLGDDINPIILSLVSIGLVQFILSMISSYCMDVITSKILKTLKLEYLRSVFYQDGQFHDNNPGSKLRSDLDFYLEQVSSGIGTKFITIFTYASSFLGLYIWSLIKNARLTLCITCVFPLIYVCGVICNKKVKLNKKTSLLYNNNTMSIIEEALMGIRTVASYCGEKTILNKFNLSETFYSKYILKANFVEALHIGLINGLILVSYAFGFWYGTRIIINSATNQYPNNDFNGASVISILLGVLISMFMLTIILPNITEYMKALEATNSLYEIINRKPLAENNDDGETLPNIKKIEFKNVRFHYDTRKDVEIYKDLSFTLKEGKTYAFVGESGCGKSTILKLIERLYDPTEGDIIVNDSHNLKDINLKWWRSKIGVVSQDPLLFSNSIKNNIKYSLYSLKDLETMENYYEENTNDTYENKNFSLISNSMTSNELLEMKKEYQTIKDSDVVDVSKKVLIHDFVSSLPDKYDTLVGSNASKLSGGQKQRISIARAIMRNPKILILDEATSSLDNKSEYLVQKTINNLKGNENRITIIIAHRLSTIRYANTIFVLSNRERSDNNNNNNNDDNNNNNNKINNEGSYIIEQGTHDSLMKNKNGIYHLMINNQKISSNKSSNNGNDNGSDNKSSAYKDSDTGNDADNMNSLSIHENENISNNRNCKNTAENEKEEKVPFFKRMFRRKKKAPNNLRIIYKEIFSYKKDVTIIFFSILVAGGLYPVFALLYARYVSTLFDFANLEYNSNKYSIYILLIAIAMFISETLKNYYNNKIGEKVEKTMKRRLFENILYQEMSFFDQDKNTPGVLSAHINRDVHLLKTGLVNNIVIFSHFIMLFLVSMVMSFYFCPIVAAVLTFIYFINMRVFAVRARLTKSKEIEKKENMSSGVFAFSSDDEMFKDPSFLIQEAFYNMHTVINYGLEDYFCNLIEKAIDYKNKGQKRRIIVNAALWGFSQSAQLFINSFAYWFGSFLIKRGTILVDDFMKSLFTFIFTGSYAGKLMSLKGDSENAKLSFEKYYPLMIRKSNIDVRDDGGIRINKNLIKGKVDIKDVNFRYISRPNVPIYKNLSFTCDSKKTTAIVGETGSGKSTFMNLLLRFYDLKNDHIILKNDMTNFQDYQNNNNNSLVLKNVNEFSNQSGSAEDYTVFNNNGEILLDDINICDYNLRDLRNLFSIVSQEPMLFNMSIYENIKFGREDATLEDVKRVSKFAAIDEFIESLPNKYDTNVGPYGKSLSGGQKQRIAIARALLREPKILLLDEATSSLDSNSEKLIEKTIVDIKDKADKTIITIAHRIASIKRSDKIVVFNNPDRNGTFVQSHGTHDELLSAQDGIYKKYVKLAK

[6] = system: Trypanosoma brucei brucei; test: Antitrypanosomal activity against Trypanosoma brucei brucei TC221 after 72 hrs by alamar blue assay; format: functional, organism-based; conditions: TC221, 72 h; in short: as §1
[7] = target: ATP-dependent translocase ABCB1 (Homo sapiens, UniProt P08183); test: Inhibition of ABCB1 overexpressed in human CCRF-CEM/VCR1000 cell assessed as inhibition of daunomycin efflux after 30 mins by FACS analysis

Row | Structure (SMILES) | IC50 [1] | CC50 at 72 h [2] | Ratio CC50/IC50 [3] | IC50 [4] | inhibition [5] | IC50 [6] | EC50 [7]
1 | CCC(=O)Nc1ccc(NC(=O)CN2CCN(C)CC2)c(C(=O)c2ccccc2)c1 | > 16 µM | > 122 µM | >8 | 53.4 µM | inactive | 71.5 µM | –
2 | CN1CCN(C(C(=O)Nc2ccc(NS(=O)(=O)c3ccccc3)cc2C(=O)c2ccccc2)c2ccccc2)CC1 (racemic) | 0.91 µM | 26 µM | 29 | 5.38 µM | inactive | 2.92 µM | 0.89 µM
3 | CN1CCN(C(C(=O)Nc2ccc(NC(=O)c3ccc4ccccc4c3)cc2C(=O)c2ccccc2)c2ccccc2)CC1 (racemic) | 0.24 µM | 4 µM | 17 | 1.98 µM | inactive | 2.64 µM | 0.04 µM
4 | CCC(=O)Nc1ccc(NC(=O)C(c2ccccc2)N2CCN(C)CC2)c(C(=O)c2ccccc2)c1 (racemic) | 7.19 µM | 84 µM | 12 | 16.7 µM | inactive | 24.6 µM | 3.3 µM
5 | CN1CCN(C(C(=O)Nc2ccc(NC(=O)Cc3ccccc3)cc2C(=O)c2ccccc2)c2ccccc2)CC1 (racemic) | 2 µM | 16 µM | 8 | 3.64 µM | inactive | 3.25 µM | 0.36 µM
6 | CC1CCN(C(=O)Nc2ccc(NC(=O)C(c3ccccc3)N3CCN(C)CC3)c(C(=O)c3ccccc3)c2)CC1 (centres undefined) | > 16 µM | – | – | – | inactive | – | 4.97 µM
7 | CN1CCN(CC(=O)Nc2ccc(NC(=O)c3ccccc3)cc2C(=O)c2ccccc2)CC1 | > 16 µM | > 109 µM | >7 | 49.4 µM | inactive | 83.2 µM | –
8 | CN1CCN(C(C(=O)Nc2ccc(N(S(=O)(=O)c3ccccc3)S(=O)(=O)c3ccccc3)cc2C(=O)c2ccccc2)c2ccccc2)CC1 (racemic) | 1.24 µM | 12 µM | 10 | 3.01 µM | inactive | 3.12 µM | 0.04 µM
9 | CN1CCN(C(C(=O)Nc2ccc(NS(C)(=O)=O)cc2C(=O)c2ccccc2)c2ccccc2)CC1 (racemic) | 10.6 µM | 99 µM | 9 | 5.58 µM | inactive | 5.84 µM | 15.5 µM
10 | CC(=O)Nc1ccc(NC(=O)CN2CCN(C)CC2)c(C(=O)c2ccccc2)c1 | 9.45 µM | 53 µM | 6 | 23.1 µM | inactive | 22.9 µM | –
11 | CN1CCN(C(C(=O)Nc2ccc(NC(=O)CCc3ccccc3)cc2C(=O)c2ccccc2)c2ccccc2)CC1 (racemic) | 1.8 µM | 8 µM | 4 | 3.27 µM | inactive | 3.02 µM | 0.06 µM
12 | CC(=O)Nc1ccc(NC(=O)C(c2ccccc2)N2CCN(C)CC2)c(C(=O)c2ccccc2)c1 (racemic) | 9.72 µM | 105 µM | 11 | 9.05 µM | inactive | 6.59 µM | 6.29 µM
13 | CN1CCN(CC(=O)Nc2ccc(NC(=O)CCc3ccccc3)cc2C(=O)c2ccccc2)CC1 | 6.72 µM | 80 µM | 12 | 13.9 µM | inactive | 21.9 µM | 2.23 µM
14 | CN1CCN(C(C(=O)Nc2ccc(NC(=O)C(C)(C)C)cc2C(=O)c2ccccc2)c2ccccc2)CC1 (racemic) | 3.04 µM | 45 µM | 15 | 11.4 µM | inactive | 4.67 µM | 0.39 µM
15 | CN1CCN(C(C(=O)Nc2ccc(NC(=O)c3cccnc3)cc2C(=O)c2ccccc2)c2ccccc2)CC1 (centres undefined) | 2.26 µM | 37 µM | 16 | 5.06 µM | inactive | 7.02 µM | 5.12 µM
16 | CN1CCN(C(C(=O)Nc2ccc(NC(=O)c3cccc4ccccc34)cc2C(=O)c2ccccc2)c2ccccc2)CC1 (racemic) | 0.93 µM | 4 µM | 4 | 1.93 µM | inactive | 2.68 µM | 0.23 µM
17 | CN1CCN(CC(=O)Nc2ccc(NC(=O)c3ccc4ccccc4c3)cc2C(=O)c2ccccc2)CC1 | 2.01 µM | 9 µM | 5 | 0.81 µM | inactive | 2.01 µM | 0.48 µM
18 | CC(C)N(C(=O)Nc1ccc(NC(=O)C(c2ccccc2)N2CCN(C)CC2)c(C(=O)c2ccccc2)c1)C(C)C (centres undefined) | 0.11 µM | 4 µM | 36 | – | inactive | – | 0.46 µM
19 | CN1CCN(C(C(=O)Nc2ccc(NC(=O)c3ccccc3)cc2C(=O)c2ccccc2)c2ccccc2)CC1 (racemic) | 1.61 µM | 16 µM | 10 | 3.28 µM | inactive | 3.28 µM | 0.24 µM
